Experimental data: ChEMBL document CHEMBL1949516, “Synthesis and antimycobacterial evaluation of N-substituted 3-aminopyrazine-2,5-dicarbonitriles” (Bioorg Med Chem Lett, 2012)
Values after ≈ are worked out from the molar mass of the structure shown.

How the values were obtained:
[1] = Partition coefficient, log k of the compound; format: physicochemical; details: octanol/water
Outline: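 Capacity factor k measured by isocratic RP-HPLC on an end-capped non-polar C18 column, with methanol as organic modifier in the mobile phase. Value given as log k and used as a lipophilicity index converted to the logP scale.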

[2] = tested on: Mycobacterium tuberculosis; experiment: Antimycobacterial activity against Mycobacterium tuberculosis H37Rv CNCTC My 331/88 after 14 days by microdilution panel method; format: functional; details: H37Rv CNCTC My 331/88, 336 h
Outline: (§1)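 Compounds dissolved in DMSO, diluted in Šula's semisynthetic medium in microdilution panels. Cultures grown in Šula's medium, pH 5.5, 37 °C. After 14 days incubation, activity read visually as MIC (µg/mL), also converted to µmol/L. Pyrazinamide run as standard.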

Mycobacterium kansasii = experiment: Antimycobacterial activity against Mycobacterium kansasii CNCTC My 235/80 after 6 days by microdilution panel method; format: functional; details: CNCTC My 235/80, 144 h
Outline: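 Microdilution panel; compounds dissolved in DMSO and diluted with Šula's semisynthetic medium. Cultures grown in Šula's semisynthetic medium, pH 5.5, 37 °C. After 6 days of incubation, MIC (µg/mL) read visually. MICs also converted to molar units (µmol/L). PZA run as standard.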

Mycobacterium avium [3] = experiment: Antimycobacterial activity against Mycobacterium avium CNCTC My 80/72 after 14 days by microdilution panel method; format: functional; details: CNCTC My 80/72, 336 h; outline: as §1
Mycobacterium avium [4] = experiment: Antimycobacterial activity against Mycobacterium avium CNCTC My 152/73 after 14 days by microdilution panel method; format: functional; details: CNCTC My 152/73, 336 h; outline: as §1
[5] = Aqueous solubility of the compound; format: physicochemical; details: buffer

Row | SMILES | log K [1] | MIC [2] [µg/mL] | MIC (Mycobacterium kansasii) [µg/mL] | MIC (Mycobacterium avium [3]) [µg/mL] | MIC (Mycobacterium avium [4]) [µg/mL] | solubility [5]
1 | N#Cc1cnc(C#N)c(Cl)n1 | 0.5792 | 25 (≈ 152 µM) | > 200 | 100 (≈ 608 µM) | 100 (≈ 608 µM) | 
2 | CNc1nc(C#N)cnc1C#N | 0.5859 | 100 (≈ 628 µM) | 100 (≈ 628 µM) | > 200 | > 200 | 
3 | CCNc1nc(C#N)cnc1C#N | 0.6146 | 100 (≈ 577 µM) | 200 (≈ 1150 µM) | > 200 | > 200 | 
4 | CCCNc1nc(C#N)cnc1C#N | 0.6497 | 200 (≈ 1070 µM) | 200 (≈ 1070 µM) | 200 (≈ 1070 µM) | 200 (≈ 1070 µM) | 
5 | CCCCNc1nc(C#N)cnc1C#N | 0.7088 | 100 (≈ 497 µM) | 100 (≈ 497 µM) | 100 (≈ 497 µM) | 100 (≈ 497 µM) | 
6 | CCCCCNc1nc(C#N)cnc1C#N | 0.7901 | 50 (≈ 232 µM) | 100 (≈ 465 µM) | 100 (≈ 465 µM) | 100 (≈ 465 µM) | 
7 | CCCCCCNc1nc(C#N)cnc1C#N | 0.9133 | 25 (≈ 109 µM) | 50 (≈ 218 µM) | 100 (≈ 436 µM) | 100 (≈ 436 µM) | 
8 | CCCCCCCNc1nc(C#N)cnc1C#N | 1.0243 | 12.5 (≈ 51.4 µM) | > 200 | > 200 | > 200 | 
9 | CCCCCCCCNc1nc(C#N)cnc1C#N | 1.1953 | 25 (≈ 97.1 µM) | 100 (≈ 389 µM) | > 200 | > 200 | 
10 | N#Cc1cnc(C#N)c(NC2CCCC2)n1 | 0.7273 | > 200 | > 200 | > 200 | > 200 | Insoluble
11 | N#Cc1cnc(C#N)c(NC2CCCCC2)n1 | 0.7896 | > 200 | > 200 | > 200 | > 200 | Insoluble
12 | N#Cc1cnc(C#N)c(NC2CCCCCC2)n1 | 0.8789 | > 200 | > 200 | > 200 | > 200 | Insoluble
13 | CCN(CC)c1nc(C#N)cnc1C#N | 0.6685 | 100 (≈ 497 µM) | 100 (≈ 497 µM) | > 200 | > 200 | 
14 | CN1CCN(c2nc(C#N)cnc2C#N)CC1 | 0.5946 | > 200 | > 200 | > 200 | > 200 | 
15 | N#Cc1cnc(C#N)c(N2CCOCC2)n1 | 0.583 | 200 (≈ 929 µM) | 200 (≈ 929 µM) | > 200 | > 200 | 
16 | NC(=O)c1cnccn1 [PYRAZINAMIDE] | 0.0514 | 12.5 (≈ 102 µM) | > 200 | > 200 | > 200 | 
